The values that follow come from ChEMBL document CHEMBL1131567, “Ethnobotanical-directed discovery of the antihyperglycemic properties of cryptolepine: its isolation from Cryptolepis sanguinolenta, synthesis, and in vitro and in vivo activities” (1998).

“And” between values parts separate entries of the source, which are not always exact repeats. Equal values may be shown once.

The species entered for assay [1] is Mus musculus. Briefly: Food intake in db/db Mice expressed as gram/mouse/day and the observation made is after 48 hr. The class given is functional. In short, it runs like this: (§1)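 Male C57BL/Ks-db/db mice, 8-9 weeks old, housed 4/cage at 22 °C with chow and water ad libitum. Mice with tail-vein plasma glucose of 350-600 mg/dL were grouped at eight per group with matched mean glucose. Oral gavage once daily for 1 or 2 days at 30 or 100 mg/kg, with vehicle control. Body weight and cage food consumption measured after 24-27 h.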

Assay [2] relates to Mus musculus. The experiment in a line: Mean body weight expressed as grams/mouse at 0hrs, when given at 100 mg/kg. It counts as functional. In short, it runs like this:
as §1

Assay [3] concerns Mus musculus. Briefly: Mean body weight expressed as grams/mouse at 24hrs, when given at 100 mg/kg. The class given is functional. In short, it runs like this: as §1
Assay [4] relates to Mus musculus. The experiment in a line: In vivo plasma glucose lowering in db/db mice, given at 100 mg/kg in mouse, after 3 hr.
Assay [5] concerns Mus musculus. Briefly: In vivo plasma glucose lowering in db/db mice, given at 100 mg/kg in mouse, after 24 hr.
For assay [6], the system named is Mus musculus. Briefly: Food intake in C57BL/ks Mice expressed as gram/mouse/day and the observation made at 0 -24 Hrs, when administered at a dose of 30 mg/kg. It counts as functional. In short, it runs like this: (§2)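 Lean C57BL/ks mice dosed at 30 mg/kg/day, with vehicle control, n = 8. Plasma glucose measured predose and on day 3. Body weight recorded at 0, 24 and 48 h; food intake per mouse per day over 0-24 and 24-48 h. Vehicle comparison by Student's t-test.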

The subject of assay [7] is Mus musculus. Briefly: Food intake in C57BL/ks Mice expressed as gram/mouse/day and the observation made at 24-48 Hrs, when administered at a dose of 30 mg/kg. The class given is functional. In short, it runs like this: as §2
Assay [8] relates to Mus musculus. Briefly: Food intake in db/db Mice expressed as gram/mouse/day and the observation made at 0 - 24 Hrs, in db/db mice administered at a dose of 20 mg/kg. It counts as functional.
The test system of assay [9] is Mus musculus. Briefly: Food intake in db/db Mice expressed as gram/mouse/day and the observation made at 0 - 24 Hrs, in db/db mice administered at a dose of 30 mg/kg. It counts as functional. In short, it runs like this: as §1
The subject of assay [10] is Mus musculus. Briefly: Food intake in db/db Mice expressed as gram/mouse/day and the observation made at 24 - 48 Hrs, in db/db mice administered at a dose of 20 mg/kg. The class given is functional.
In assay [11] the test system is Mus musculus. The experiment in a line: Food intake in db/db Mice expressed as gram/mouse/day and the observation made at 24 - 48 Hrs, in db/db mice administered at a dose of 30 mg/kg. The class given is functional. In short, it runs like this:
as §1

The species entered for assay [12] is Mus musculus. The experiment in a line: Food intake in db/db Mice expressed as gram/mouse/day and the observed after 48 hr. The class given is functional. In short, it runs like this: as §1
Assay [13] has as its system Mus musculus. The experiment in a line: Mean body weight expressed as grams/mouse (C57BL/ks) at 48hrs, when given at 30 mg/kg. It counts as functional. In short, it runs like this: as §2
For assay [14], the system named is Mus musculus. The experiment in a line: Compound was evaluated for the in vivo effects on plasma glucose concentrations in db/db mice administered at a dose of 20 mg/kg mean body weight expressed as grams/mouse at 0 hr. The class given is functional.
Assay [15] relates to Mus musculus. Briefly: Compound was evaluated for the in vivo effects on plasma glucose concentrations in db/db mice administered at a dose of 20 mg/kg mean body weight expressed as grams/mouse at 24 hr. It counts as functional.
Assay [16] has as its system Mus musculus. Briefly: Compound was evaluated for the in vivo effects on plasma glucose concentrations in db/db mice administered at a dose of 30 mg/kg mean body weight expressed as grams/mouse at 0 hr. It counts as functional. In short, it runs like this: as §1
Assay [17] deals with Mus musculus. Briefly: Compound was evaluated for the in vivo effects on plasma glucose concentrations in db/db mice administered at a dose of 30 mg/kg mean body weight expressed as grams/mouse at 24 hr. It counts as functional. In short, it runs like this:
as §1

Assay [18] deals with Mus musculus. The experiment in a line: Mean body weight expressed as grams/mouse (C57BL/ks) at 0hrs, when given at 30 mg/kg. The class given is functional. In short, it runs like this:
as §2

Assay [19] concerns Mus musculus. The experiment in a line: Mean body weight expressed as grams/mouse (C57BL/ks) at 24hrs, when given at 30 mg/kg. The class given is functional. In short, it runs like this: as §2
In assay [20] the test system is Mus musculus. Briefly: Effect when given at 30 mg/kg in (C57BL/ks) mouse,Predose. It counts as functional. In short, it runs like this: as §2
Assay [21] deals with Mus musculus. Briefly: Effect when given at 30 mg/kg in (C57BL/ks) mouse, after day 3. The class given is functional. In short, it runs like this:
as §2

The subject of assay [22] is Mus musculus. The experiment in a line: Effect when given at 30 mg/kg in (db/db)mice,3 days postdose. The class given is functional. In short, it runs like this:
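db/db mice, eight per group with matched initial glucose, dosed orally by gavage once daily with vehicle or 30 mg/kg. Tail-vein blood taken predose and 3 h postdosing. Plasma glucose measured colorimetrically by glucose oxidase assay. Groups compared with vehicle by ANOVA and Fisher's post-hoc test.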

Assay [23] relates to Rattus norvegicus. The experiment in a line: […] effect of drug administration on Body weight in Fructose fed STZ-treated rats, after 24 hr (Treatment group - Fructose/STZ + cryptoline HCl, 30 mg/kg). It counts as functional. Particulars: in the assay text read “on day 3” for “after 24 hr”. In short, it runs like this: (§3)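 Male Sprague-Dawley rats, 8 weeks old, given STZ 55 mg/kg iv and a 60% fructose diet for 1 week. Rats with serum glucose of 250-350 mg/dL were sorted into matched groups (n = 14). Oral gavage once daily for 3 days with vehicle or 30 mg/kg in 2% DMSO, 10 mL/kg. Noninjected chow-fed vehicle controls (n = 19). Body weight and cage food consumption recorded daily.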

For assay [24], the system named is Rattus norvegicus. Briefly: […] effect of drug administration on Body weight in Fructose fed STZ-treated rats, pre dose ((Treatment group - Fructose/STZ + cryptoline HCl, 30 mg/kg). It counts as functional. In short, it runs like this: as §3
For assay [25], the system named is Rattus norvegicus. Briefly: […] effect of drug administration on food consumption in Fructose fed STZ-treated rats (Treatment group - Fructose/STZ + cryptoline HCl, 30 mg/kg). The class given is functional. In short, it runs like this:
as §3

On to `Cn1c2ccccc2c2nc3ccccc3cc21`, for which the Food intake in the assay filed under Mus musculus [1] is 4.4 g mouse-1 day-1. Moreover, the Mean body weight in the assay with Mus musculus [2] is listed as 41.4 g mouse-1; in the assay with Mus musculus [3] it was 42 g mouse-1. Besides, the Change of predose with Mus musculus [4] came out at 15.3%; in the assay on Mus musculus [5], 14.1%.

As to `C[n+]1c2ccccc2cc2[n-]c3ccccc3c21.Cl` [CRYPTOLEPINE HYDROCHLORIDE], the Food intake in the assay with Mus musculus [6] amounted to 2.7 g mouse-1 day-1; in the assay with Mus musculus [7], 2.3 g mouse-1 day-1; in the assay with Mus musculus [8] it was 3.3 g mouse-1 day-1; in the assay with Mus musculus [9], 2.4 g mouse-1 day-1; with Mus musculus [10], 3.8 g mouse-1 day-1; in the assay on Mus musculus [11], 2.4 g mouse-1 day-1. For the same compound, the Food intake turned out to be 0.9 g mouse-1 day-1 in the assay filed under Mus musculus [12] and 18 g/day in the assay on Rattus norvegicus [25]. In addition, the Mean body weight in the assay with Mus musculus [13] is 22.7 g mouse-1; in the assay on Mus musculus [14], 38 g mouse-1 and 37.4 g mouse-1; with Mus musculus [15], 37.9 g mouse-1; in the assay on Mus musculus [16], 37 g mouse-1 and 35.5 g mouse-1; in the assay with Mus musculus [17] it was 36.9 g mouse-1; in the assay on Mus musculus [2] it was 41 g mouse-1. For the same compound, the Mean body weight with Mus musculus [3] is 39.8 g mouse-1; in the assay with Mus musculus [18] it was 23.7 g mouse-1; in the assay on Mus musculus [19], 23.3 g mouse-1. Also, the Change of predose with Mus musculus [20] is 184 mg/dL; with Mus musculus [21], 171 mg/dL; in the assay with Mus musculus [22], 358 mg/dL; with Mus musculus [4], -16.4%; in the assay on Mus musculus [5], -43.1%. The Body weight in the assay with Rattus norvegicus [23] is 223 g; in the assay with Rattus norvegicus [24], 201 g.

In the assay listed under Mus musculus [1], `C[n+]1c2ccccc2cc2[n-]c3ccccc3c21` [CRYPTOLEPINE] registered a Food intake of 1 g mouse-1 day-1. For the same compound, the Mean body weight turned out to be 39.4 g mouse-1 in the assay with Mus musculus [2] and 38.7 g mouse-1 in the assay with Mus musculus [3]. In addition, the Change of predose is on record as -19.7% in the assay on Mus musculus [4] and -30% with Mus musculus [5].

The compound `C[n+]1c2ccccc2cc2[nH]c3ccccc3c21.[I-]` [CRYPTOLEPTINE IODIDE] yielded a Food intake in the assay filed under Mus musculus [1] of 1 g mouse-1 day-1. The Mean body weight in the assay on Mus musculus [2] is listed as 42.7 g mouse-1; with Mus musculus [3], 41.9 g mouse-1. Further, the Change of predose in the assay on Mus musculus [4] is on record as -11.5%; in the assay on Mus musculus [5] it was -22.5%.
